ChEMBL document CHEMBL5154634, “A Modular Synthetic Route Involving N-Aryl-2-nitrosoaniline Intermediates Leads to a New Series of 3-Substituted Halogenated Phenazine Antibacterial Agents” (J Med Chem, 2021)
In brackets after ≈: the same amount, converted by molar mass. Activity calls are given as the source filed them. The calls are words filed in the database; no cut-off is given here.

Experiments:
[1] = test system: Staphylococcus aureus; assay: Antibacterial activity against methicillin-resistant Staphylococcus aureus 156 assessed as bacterial growth inhibition; format: functional
[2] = test system: Staphylococcus aureus; assay: Antibacterial activity against methicillin-resistant Staphylococcus aureus clinical isolate 1 assessed as bacterial growth inhibition; format: functional
[3] = test system: Staphylococcus aureus; assay: Antibacterial activity against methicillin-resistant Staphylococcus aureus 147 assessed as bacterial growth inhibition; format: functional
[4] = test system: Staphylococcus aureus; assay: Antibacterial activity against methicillin-resistant Staphylococcus aureus clinical isolate 2 assessed as bacterial growth inhibition; format: functional
[5] = test system: Staphylococcus aureus; assay: Antibiofilm activity against methicillin-resistant Staphylococcus aureus BAA-44 biofilms assessed as biofilm eradication incubated for 24 hrs followed by incubation for 24 hrs in fresh medium by Calgary biofilm device assay; format: functional
Procedure, shortened: (§1)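 Calgary biofilm device. Mid-log culture diluted 1000-fold in TSB with 0.5% glucose; biofilms grown on pegs 24 h at 37 °C. Pegs washed and challenged with twofold compound dilutions for 24 h at 37 °C, then moved to fresh medium for 24 h. MBEC is the lowest concentration leaving wells non-turbid. At least three independent experiments.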

[6] = test system: Erythrocyte; assay: Hemolytic activity against human RBC at 200 uM measured after 1 hr; format: toxicity, cell-based
Procedure, shortened: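 2% hRBCs exposed to compound at 200 μM final, added from DMSO stock, for 1 h at 37 °C. Supernatant OD read at 405 nm. Hemolysis normalized between DMSO (0%) and Triton X (100%); three independent experiments.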

[7] = test system: Staphylococcus epidermidis; assay: Antibiofilm activity against methicillin-resistant Staphylococcus epidermidis ATCC 35984 biofilms assessed as biofilm eradication incubated for 24 hrs followed by incubation for 24 hrs in fresh medium by Calgary biofilm device assay; format: functional; procedure, shortened: as §1
[8] = test system: HeLa; assay: Cytotoxicity against human HeLa cells assessed as reduction in cell viability incubated for 24 hrs by LDH release assay; format: toxicity, cell-based
Procedure, shortened: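 HeLa cells in DMEM with 10% FBS, treated at 70–80% confluence with 25, 50 and 100 μM for 24 h. LDH in supernatant measured by 30 min reaction at room temperature, then stop solution and absorbance at 490 nm. Controls: 2% Triton X-100 (maximum), medium only, DMSO vehicle. Three independent experiments.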

[9] = test system: Staphylococcus epidermidis; assay: Bactericidal activity against methicillin-resistant Staphylococcus epidermidis ATCC 35984 planktonic cells assessed as planktonic eradication incubated for 24 hrs followed by incubation for overnight in fresh medium by Calgary biofilm device assay; format: functional
Procedure, shortened: (§2)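 Calgary biofilm device. Biofilms grown 24 h at 37 °C in TSB with 0.5% glucose, then challenged 24 h with twofold compound dilutions. 20 μL of challenge medium transferred into fresh TSB with 0.5% glucose and incubated overnight at 37 °C. MBC is the concentration with no visible turbidity. At least three independent experiments.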

[10] = test system: Staphylococcus aureus; assay: Induction of iron starvation in methicillin-resistant Staphylococcus aureus BAA-1707 biofilms assessed as upregulation of sbnC gene expression at 1/10XMBEC incubated for 4 hrs by RT-qPCR analysis; format: functional
Procedure, shortened: (§3)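 MRSA BAA-1707 grown in TSB with 0.5% glucose to OD600 ~0.8–1.0, then biofilms formed 20 h at 37 °C statically in gelatin-coated 24-well plates. Biofilms treated 4 h at 37 °C with compound (1 μM or 1/10 MBEC) or DMSO vehicle. RNA extracted; only RIN ≥7 samples used. One-step SYBR RT-qPCR; ΔCT normalised to ptaA. Three independent experiments.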

[11] = test system: HepG2; assay: Cytotoxicity against human HepG2 cells assessed as reduction in cell viability […] by Alamar blue assay; format: toxicity, cell-based
[12] = test system: Staphylococcus aureus; assay: Induction of iron starvation in methicillin-resistant Staphylococcus aureus BAA-1707 biofilms assessed as upregulation of isdB gene expression at 1 uM incubated for 4 hrs by RT-qPCR analysis; format: functional; procedure, shortened: as §3
[13] = test system: Staphylococcus aureus; assay: Antibacterial activity against methicillin-resistant Staphylococcus aureus BAA-1707 assessed as bacterial growth inhibition incubated for 16 hrs by broth microdilution susceptibility test; format: functional
Procedure, shortened: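 CLSI broth microdilution with 11 twofold dilutions (0.05–50 μM). About 10^5 cells per well from a log-phase culture. DMSO vehicle up to 0.5% v/v. At least three independent experiments.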

[14] = test system: Staphylococcus aureus; assay: Induction of iron starvation in methicillin-resistant Staphylococcus aureus BAA-1707 biofilms assessed as upregulation of sfaA gene expression at 1 uM incubated for 4 hrs by RT-qPCR analysis; format: functional; procedure, shortened: as §3
[15] = test system: Staphylococcus aureus; assay: Induction of iron starvation in methicillin-resistant Staphylococcus aureus BAA-1707 biofilms assessed as upregulation of sfaA gene expression at 1/10XMBEC incubated for 4 hrs by RT-qPCR analysis; format: functional; procedure, shortened: as §3
[16] = test system: Mycobacterium tuberculosis; assay: Antibacterial activity against Mycobacterium tuberculosis CDC1551 assessed as bacterial growth inhibition incubated for 5 days by luminescence based analysis; format: functional; conditions: CDC1551, 120 h, time 5 day
Procedure, shortened: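 Bioluminescent Mtb-lux CDC1551 reporter grown in Middlebrook 7H9 with 0.05% Tween 80, 10% OADC and kanamycin to OD600 0.4–0.8, then diluted to OD600 0.02. Added to twofold drug dilutions (0.003–200 μM). Incubated 5 days at 37 °C, 5% CO2. Luminescence read against 1% DMSO and 10 μM rifampicin controls to give % growth inhibition. MIC taken from a modified Gompertz fit.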

[17] = test system: Enterococcus faecium; assay: Antibiofilm activity against methicillin-resistant vancomycin-resistant Enterococcus faecium ATCC 700221 biofilms assessed as biofilm eradication incubated for 24 hrs followed by incubation for 24 hrs in fresh medium by Calgary biofilm device assay; format: functional; procedure, shortened: as §1
[18] = test system: Staphylococcus aureus; assay: Induction of iron starvation in methicillin-resistant Staphylococcus aureus BAA-1707 biofilms assessed as upregulation of MW0695 gene expression at 1 uM incubated for 4 hrs by RT-qPCR analysis; format: functional; procedure, shortened: as §3
[19] = test system: Staphylococcus aureus; assay: Bactericidal activity against methicillin-resistant Staphylococcus aureus BAA-1707 planktonic cells assessed as planktonic eradication incubated for 24 hrs followed by incubation for overnight in fresh medium by Calgary biofilm device assay; format: functional; procedure, shortened: as §2
[20] = test system: Staphylococcus aureus; assay: Induction of iron starvation in methicillin-resistant Staphylococcus aureus BAA-1707 biofilms assessed as upregulation of sbnC gene expression at 1 uM incubated for 4 hrs by RT-qPCR analysis; format: functional; procedure, shortened: as §3
[21] = test system: Staphylococcus aureus; assay: Induction of iron starvation in methicillin-resistant Staphylococcus aureus BAA-1707 biofilms assessed as upregulation of MW0695 gene expression at 1/10XMBEC incubated for 4 hrs by RT-qPCR analysis; format: functional; procedure, shortened: as §3
[22] = test system: Mycobacterium tuberculosis; assay: Antibacterial activity against Mycobacterium tuberculosis H37Ra ATCC 25177 assessed as bacterial growth inhibition incubated for 7 days by absorbance based analysis; format: functional; conditions: H37Ra ATCC 25177, 168 h, time 7 day
Procedure, shortened: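 H37Ra grown 2 weeks in Middlebrook 7H9, then diluted to OD600 0.01. Compounds added in twofold dilutions, final 0.024–50 μM, with 0.5% DMSO and streptomycin as positive control. Incubated 7 days at 37 °C. MIC is the lowest concentration with no growth, with OD600 recorded. At least three independent experiments.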

[23] = Binding affinity to Fe2+ assessed as compound-Fe2+ complex formation by UV-vis spectroscopy
[24] = test system: Enterococcus faecalis; assay: Antibacterial activity against Enterococcus faecalis OG1RF ATCC 47077 assessed as bacterial growth inhibition incubated for 16 hrs by broth microdilution susceptibility test; format: functional
[25] = test system: Enterococcus faecium; assay: Bactericidal activity against methicillin-resistant vancomycin-resistant Enterococcus faecium ATCC 700221 planktonic cells assessed as planktonic eradication incubated for 24 hrs followed by incubation for overnight in fresh medium by Calgary biofilm device assay; format: functional; procedure, shortened: as §2
[26] = test system: Staphylococcus aureus; assay: Induction of iron starvation in methicillin-resistant Staphylococcus aureus BAA-1707 biofilms assessed as upregulation of isdB gene expression at 1/10XMBEC incubated for 4 hrs by RT-qPCR analysis; format: functional; procedure, shortened: as §3
[27] = test system: J774; assay: Cytotoxicity against mouse J774 cells assessed as reduction in cell viability […] by Alamar blue assay; format: toxicity, cell-based
[28] = test system: Enterococcus faecalis; assay: Bactericidal activity against […] Enterococcus faecalis OG1RF ATCC 47077 planktonic cells assessed as planktonic eradication incubated for 24 hrs followed by incubation for overnight in fresh medium by Calgary biofilm device assay; format: functional
Procedure, shortened: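 Calgary biofilm device in BHI. Biofilms grown 24 h at 37 °C and challenged 24 h with twofold compound dilutions. Challenge medium subcultured 1:10 into fresh BHI overnight at 37 °C. MBC is the concentration with no turbidity. At least three independent experiments.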

[29] = test system: Enterococcus faecalis; assay: Antibiofilm activity against Enterococcus faecalis OG1RF ATCC 47077 biofilms assessed as biofilm eradication incubated for 24 hrs followed by incubation for 24 hrs in fresh medium by Calgary biofilm device assay; format: functional
Procedure, shortened: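 Calgary biofilm device. Biofilms grown 24 h at 37 °C in BHI from mid-log culture diluted 1000-fold. Pegs washed and then challenged 24 h with twofold serial dilutions. Pegs moved to fresh BHI for 24 h recovery. MBEC = lowest concentration leaving no turbidity; at least three independent experiments.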

[30] = test system: Staphylococcus aureus; assay: Antibacterial activity against methicillin-resistant Staphylococcus aureus BAA-44 assessed as bacterial growth inhibition incubated for 16 hrs by broth microdilution susceptibility test; format: functional
Procedure, shortened: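 CLSI broth microdilution with 11 twofold dilutions (0.05–50 μM). Medium was LB for the staphylococci and BHI for VRE 700221. About 10^5 cells per well from a log-phase culture. […] DMSO vehicle up to 0.5% v/v. At least three independent experiments.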

[31] = test system: Staphylococcus aureus; assay: Antibacterial activity against methicillin-resistant Staphylococcus aureus 138 assessed as bacterial growth inhibition; format: functional
[32] = Dissociation constant, pKa of the compound at 125 uM by UV-vis spectrophotometric analysis; format: physicochemical
Procedure, shortened: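 Compound at 125 μM final in phosphate buffers (KH₂PO₄/Na₂HPO₄) in 1:1 water/methanol, pH 4.07–9.66; ammonium hydroxide added for pH above 9.80. UV-vis scans 200–800 nm to find λmax of phenol and phenolate forms. Absorbance at each λmax plotted against pH.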

[33] = test system: Staphylococcus aureus; assay: Antibacterial activity against methicillin-resistant Staphylococcus aureus 129 assessed as bacterial growth inhibition; format: functional
[34] = test system: Staphylococcus aureus; assay: Antibiofilm activity against methicillin-resistant Staphylococcus aureus BAA-1707 biofilms assessed as biofilm eradication incubated for 24 hrs followed by incubation for 24 hrs in fresh medium by Calgary biofilm device assay; format: functional; procedure, shortened: as §1

| SMILES | MIC [1] [µM] | MIC [2] [µM] | MIC [3] [µM] | MIC [4] [µM] | Activity [6] | MBC [9] [µM] | IC50 [11] [µM] | MIC [16] [µM] | MBEC [17] [µM] | MBC [19] [µM] | MIC [24] [µM] | IC50 [27] [µM] | further results |
| --- | --- | --- | --- | --- | --- | --- | --- | --- | --- | --- | --- | --- | --- |
| COc1cccc(OC)c1C(=O)N[C@@H]1C(=O)N2[C@@H]1SC(C)(C)[C@@H]2C(=O)O [METHICILLIN] | ≥ 37.5 | ≥ 37.5 | ≥ 37.5 | ≥ 37.5 |  |  |  |  |  |  |  |  |  |
| Oc1c(Br)c(Cl)c(Br)c2nc3ccccc3nc12 |  |  |  |  | <= 1% | 12.5 (≈ 4.86 µg/mL) | > 200 | 4.37 (≈ 1.7 µg/mL) | 2.35 | 50 (≈ 19.4 µg/mL) | 3.13 (≈ 1.22 µg/mL) | > 200 | MBEC [5]: 75 µM; MBEC [7]: 25 µM; IC50 [8]: > 100 µM; Activity [10]: Active; Activity [12]: Active; MIC [13]: 0.15 µM (≈ 0.0583 µg/mL); Activity [14]: Active; Activity [15]: Active; Activity [18]: Active; Activity [20]: Active; Activity [21]: Active; MIC [22]: 6.25 µM (≈ 2.43 µg/mL); Activity [23]: Active; MBC [25]: 4.69 µM (≈ 1.82 µg/mL); Activity [26]: Active; MBC [28]: 75 µM (≈ 29.1 µg/mL); MBEC [29]: >200 µM |
| CCSc1c(Br)c(O)c2nc3cccc(C)c3nc2c1Br | 0.31 (≈ 0.133 µg/mL) | 0.31 (≈ 0.133 µg/mL) | 0.31 (≈ 0.133 µg/mL) | 0.31 (≈ 0.133 µg/mL) | 5.7% | 12.5 (≈ 5.35 µg/mL) | > 200 | 1.69 (≈ 0.724 µg/mL) | 3.13 | 50 (≈ 21.4 µg/mL) | 0.78 (≈ 0.334 µg/mL) | > 100 | MIC [30]: 0.3 µM (≈ 0.128 µg/mL); MIC [31]: 0.31 µM (≈ 0.133 µg/mL); pKa at 125 µM [32]: 7.88; MIC [33]: 0.31 µM (≈ 0.133 µg/mL); MBEC [34]: 200 µM |
